Columns and labels:
[1] = system: myoblast cells (C2C12); test: MTT cell viability of normal myoblast cells at a single concentration; type: cell-based, human; conditions: DHPM 10 μM, 48 hours
Summary of the method: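 C2C12 myoblasts were grown in DMEM with 10% FBS, amphotericin B and gentamicin at 37 °C, 5% CO2, and seeded at 5000 cells/well for 12 h. Test compound was applied at 10 μM for 48 h. Cells were washed with PBS, given 0.5 mg mL−1 MTT in PBS for 90 min at 37 °C, and the formazan was dissolved in DMSO with 30 min agitation in the dark. A570 was read, in triplicate.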

[2] = system: myoblast cells (C2C12); test: MTT assay, IC50 against myoblast cells; type: cell-based; conditions: C2C12, 48 h, read-out: IC50 (μM) C2C12
Summary of the method: (§1)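 Cells kept at 37 °C, 5% CO2: AGS in RPMI-1640 and C2C12 in DMEM, each with 10% FBS, 0.25 μg mL−1 amphotericin B and 25 μg mL−1 gentamicin. 5000 cells/well were seeded for 12 h, then given test compound at 1000, 100, 10, 1 and 0.1 μM for 48 h. Untreated cells served as controls.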

[3] = system: AGS (gastric adenocarcinoma) cells; test: MTT assay, IC50 against gastric cancer cells; type: cell-based; conditions: 48 h, read-out: IC50 (μM) AGS
Summary of the method: as §1

[4] = system: MCF-7 (mammary carcinoma) cells; test: MTT assay, IC50 against breast cancer cells; type: cell-based; conditions: Homo sapiens, MCF7, 48 h, read-out: IC50 (μM) MCF-7
Summary of the method: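 MCF-7 cells grown in DMEM with human insulin (10 μg mL−1), 10% FBS, amphotericin B and gentamicin at 37 °C, 5% CO2. Seeded at 5000 cells per well for 12 h, then exposed 48 h to the test compound at 0.1, 1, 10, 100 and 1000 μM, with untreated controls. PBS wash, 0.5 mg mL−1 MTT for 90 min at 37 °C, DMSO solubilisation, A570.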

Compound	IC50 [3] [µM]	IC50 [4] [µM]	viability (%) of myoblast cells (C2C12) [1] [%]	IC50 [2] [µM]
CCCCCCCC/C=C\CCCCCCCCOC(=O)C1=C(C)NC(=O)NC1c1cccc(O)c1 (stereo not shown) [10c, (Z)-Octadec-9-enyl 4-(3-hydroxyphenyl)-6-methyl-2-oxo-1,2,3,4-tetrahydropyrimidine-5-carboxylate]	12.1 ± 0.4	2.3 ± 0.4	~70	18.4 ± 10.5
CCCCCCCC/C=C\CCCCCCCCOC(=O)C1=C(C)NC(=S)NC1c1ccc(C)cc1 (stereo not shown) [11h, (Z)-Octadec-9-enyl 6-methyl-2-thioxo-4-(p-tolyl)-1,2,3,4-tetrahydropyrimidine-5-carboxylate]	126 ± 4.6	39.2 ± 4.9	–	362 ± 12.6
CCCCCCCC/C=C\CCCCCCCCOC(=O)C1=C(C)NC(=S)NC1c1ccc(OC)cc1 (stereo not shown) [11i, (Z)-Octadec-9-enyl 4-(4-methoxyphenyl)-6-methyl-2-thioxo-1,2,3,4-tetrahydropyrimidine-5-carboxylate]	101.8 ± 0.6	16.4 ± 2.7	–	166 ± 8.9
CCOC(=O)C1=C(C)NC(=S)NC1c1cccc(O)c1 (stereo not shown) [Monastrol, reference compound]	40 ± 6.2	25.6 ± 7.3	–	35.5 ± 6.4

Second part, led by results:

IC50 [3] [µM]	IC50 [4] [µM]	Compound	viability (%) of myoblast cells (C2C12) [1] [%]	IC50 [2] [µM]
20.2 ± 2.1	10.1 ± 1.3	CCCCCCCC/C=C\CCCCCCCCOC(=O)C1=C(C)NC(=S)NC1c1ccccc1O (stereo not shown) [11b, (Z)-Octadec-9-enyl 4-(2-hydroxyphenyl)-6-methyl-2-thioxo-1,2,3,4-tetrahydropyrimidine-5-carboxylate]	–	88.5 ± 6.4
125 ± 6.2	28.4 ± 7	CCCCCCCC/C=C\CCCCCCCCOC(=O)C1=C(C)NC(=S)NC1c1cccc(O)c1 (stereo not shown) [11c, (Z)-Octadec-9-enyl 4-(3-hydroxyphenyl)-6-methyl-2-thioxo-1,2,3,4-tetrahydropyrimidine-5-carboxylate]	–	446 ± 84.2
146 ± 25.9	8.8 ± 8.3	CCCCCCCC/C=C\CCCCCCCCOC(=O)C1=C(C)NC(=S)NC1c1cccc(Cl)c1 (stereo not shown) [11f, (Z)-Octadec-9-enyl 4-(3-chlorophenyl)-6-methyl-2-thioxo-1,2,3,4-tetrahydropyrimidine-5-carboxylate]	–	307 ± 143

Source: publication PMC11261338 (RSC Advances, 2024)
